A short description of this data set: Toxicity liver stage against HepG2, at 10uM. Format: cell-based. Further details: test concentration 10 uM, cell line HepG2-A16-CD81EGFP. As to conditions: human, HepG2-A16-CD81EGFP cells; read-out: INHIBITION
In a few lines:
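Uninfected HepG2-A16-CD81EGFP cells, 3 × 10^3 per well, 1536-well, plated on prespotted compound at 10 μM final, parasite-free screening media added to match infected plates; puromycin 10 μM positive, DMSO 0.5% negative; run in parallel with 48 h PbLuc assay at 37 °C, 5% CO2; viability by CellTiter-Glo luminescence, normalized to controls.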
Take `CC(Nc1ccn(Cc2ccccn2)n1)C(=O)NC(C)(C)C` (configuration not stated): the cytotoxicity at 10 µM is -2.08%.

With `COc1cc(NC(=O)c2nc3ccccc3n(C)c2=O)cc(OC)c1`, the cytotoxicity at 10 µM came out at 7.67%. For `CC(C)(C)C(=O)Nc1cnn(-c2ccccc2S(C)(=O)=O)c1` the value was 3.65%; for `COc1c(C)cnc(CN2CCC(C(=O)N(C)C)CC2)c1C`, -12.6%. For `COc1ccc(F)cc1C(=O)N1C[C@@H]2CC[C@H]1CN(c1ncccn1)C2`, the cytotoxicity at 10 µM worked out at 4.24%. For `Cn1nc(Cn2cccn2)c2c1CN(Cc1ccsc1)C2` the value was -148%; for `Cc1ccccc1NC(=O)Nc1c[nH]c(=O)[nH]c1=O`, 3.54%.

Regarding `CCCNC(=O)Cn1nc(C(C)C)c2cnn(C(C)(C)C)c2c1=O`, the cytotoxicity at 10 µM is -20%. As for `O=C(c1c[nH]c2ncccc12)N1CCC(COc2ccccc2)CC1`, the figure is 14.4%; as for `O=C1CC2(CCN(CC3CC3)C2)CN1c1ccc2c(c1)OCO2` (configuration not stated), -2.47%. For `COCCN(C)C[C@@H]1CN(C(=O)c2ccc(O)c(Cl)c2)C[C@@H]1CO` the value was 10.5%. For `O=C(CN1CCSC(c2ccccc2)C1)NCc1ccccn1` (configuration not stated) the value was 14.5%. On to `O=C(CCc1cccnc1)N1CCC2(CCN(CC3CCCC3)C2)C1` (configuration not stated), for which the cytotoxicity at 10 µM worked out at 3.82%. As for `COc1cccc(CN(C)C(=O)CN2CCN(CCO)CC2)c1`, the figure is 12.3%; as for `O=C(CO)N1CCc2onc(Cn3cccn3)c2C1`, 0.436%. For `CC(NC(=O)N1CCS(=O)(=O)CC1)c1ccc(F)cc1Cl` (configuration not stated) the value was -1.28%; for `NCCC(=O)N1CCC2(CC1)CN(C(=O)c1ccc(Cl)cc1)CCO2`, 3.1%; for `CC1COCCN1C(=O)c1cccc(OCc2cscn2)c1` (configuration not stated), -9.93%.

With `CC(NS(N)(=O)=O)c1ccc(OCc2ccc(F)cc2)cc1` (configuration not stated), the cytotoxicity at 10 µM is -2.98%. As for `O=C(c1ccnnc1)N1CC[C@@H](O)[C@@H]1Cc1ccccc1`, the cytotoxicity at 10 µM is 5.03%. For `Cc1csc(N2CCN(CCc3ccccn3)CC2C)n1` (configuration not stated) the value was -8.81%. As for `CCN(CC)CCCNC(=O)C(C)n1cc(Br)cn1` (configuration not stated), the cytotoxicity at 10 µM was -3.33%. Turning to `CCN(Cc1ccoc1)C(=O)c1ccncc1O`, the cytotoxicity at 10 µM stood at 6.85%. `Cc1[nH]ccc1C(=O)N1CCCC(c2nccn2Cc2cscn2)C1` (configuration not stated): the cytotoxicity at 10 µM is -17.5%. In the case of `Cc1cc(-c2cnn(C)c2)ccc1OCC(N)=O`, the cytotoxicity at 10 µM came to 2.74%. `CCC(C)NC(=O)c1nnn(-c2ccc(Br)cc2)n1` (configuration not stated): the cytotoxicity at 10 µM stood at 5.81%. For `CCc1ncc2c(n1)CN(C(=O)CCCc1ccc(OC)cc1)C2` the value was -7.32%; for `O=C(NC1CCCC1)[C@@H]1CN(Cc2nccs2)C[C@H]2OCC[C@H]21`, 4.91%; for `Cc1csc(N2CCCN(C(=O)c3c(C)oc(C)c3C)CC2)n1`, 3.75%. As for `CN(C)c1ccc(C(=O)N2CCCN(Cc3cnn(C)c3)CC2)nn1`, the figure is -5.28%; as for `CCN(Cc1nccn1C)C(=O)c1ccc(NCc2ccccc2)nc1`, -14.3%.

On to `CCc1nnc2n1CCN(Cc1csc(-c3ccccc3)n1)C2`, for which the cytotoxicity at 10 µM is -6.29%. For `CCS(=O)(=O)N1CCc2ccc(NC(=O)Nc3cccc(F)c3)cc21` the value was 38.4%; for `CC(C)(C)CC(=O)N1CSCC1C(=O)NCc1cccc(C#N)c1` (configuration not stated), -9.78%. As for `NC(=O)CC1CCN(C(=O)NCc2cccc(-n3cccn3)c2)CC1`, the figure is -2.45%. As for `Cc1nc(N2CCC3(CCOC3)C2)c2cc[nH]c2n1` (configuration not stated), the figure is -2.95%; as for `Cc1nc(O)c2nnn(C[C@H]3CCCN3C(=O)c3ccc(F)cc3)c2n1`, -4.28%. For `O=C(Nc1c(N2CCCC2)cccc1N1CCCC1)c1cnsn1`, the cytotoxicity at 10 µM was -43%. For `COCCN(Cc1cnn(C)c1)C(=O)C1CCCN(C2CCOCC2)C1` (configuration not stated) the value was 4.76%; for `COc1ccc(C(CNC(=O)NCc2csc(C)n2)N(C)C)cc1` (configuration not stated), -5.59%.

`Fc1ccc(-c2cnc(C3CCCN3)cn2)cc1` (configuration not stated): the cytotoxicity at 10 µM is -2.79%. As for `CCc1cc(O)nc(C2CCCN2C(=O)c2cc(CC)on2)n1` (configuration not stated), the figure is -12.6%; as for `Cc1ccc(C(=O)NCC(C)Cn2ccnc2C)c(=O)[nH]1` (configuration not stated), -0.89%; as for `Cc1cccc(C2CCCCN2C(=O)CCCS(C)(=O)=O)c1C` (configuration not stated), 4.96%. In the case of `Cc1cc(SCC(N)=O)nc(-c2ccc(F)cc2)n1`, the cytotoxicity at 10 µM is -3.42%. For `CC(C)NC(=O)NCc1ccccc1NS(=O)(=O)c1ccccc1`, the cytotoxicity at 10 µM is 9.6%.

As to `Cc1ccc(C(=O)Nc2ccc(N3CCC(O)CC3)c(C#N)c2)s1`, the cytotoxicity at 10 µM is -5.71%.

As for `COc1ccc(N2CCN(C(=O)Cn3nc(C)c(C)c3C)C(C)C2)cc1` (configuration not stated), the cytotoxicity at 10 µM was -4.33%. For `C=Cn1ncc(CN2CCC(c3ncc(Cl)cc3S(C)(=O)=O)CC2)c1C` the value was 6.29%; for `CCOc1cccc(CNC(=O)NC2CC=CC2)c1OC(F)F`, -49.1%; for `CCN(Cc1cccc(F)c1)c1ccc2nnnn2n1`, 15.4%. As for `CC(C(=O)Nc1cccc(N2CCCCC2)c1)n1cncn1` (configuration not stated), the figure is -7.3%; as for `N#Cc1cccnc1N1CCC(c2nc(C(F)(F)F)c[nH]2)CC1`, 2.74%; as for `CC(NC(=O)N1CCN(c2ccccc2)CC1)c1nncn1C` (configuration not stated), 2.36%. In the case of `Cc1nn(C)c(C)c1C1CCCN1CCOc1cccc(C#N)c1` (configuration not stated), the cytotoxicity at 10 µM is -8.41%. `Cc1nc(C)n(CC2CCCN(Cc3noc(C)n3)C2)n1` (configuration not stated): the cytotoxicity at 10 µM is -1.87%. As for `COC1CC2(CCN(Cc3nccn3C)CC2)C1`, the figure is -133%; as for `COc1ccc(CC(C)(O)CNC(=O)NCc2cccs2)cc1` (configuration not stated), 5.62%; as for `COc1ccccc1OC1CCN(C(=O)CCCN2CCOCC2)CC1`, -177%. For `OCCCNC1CCc2cc3c(cc21)OCCO3` (configuration not stated) the value was -5.93%; for `CC(=O)c1cccc(NC(=O)Cn2cnc(-c3ccccc3)cc2=O)c1`, -12.3%.

As to `CC1CN(CC(=O)NCc2cccs2)CCN1c1nccs1` (configuration not stated), the cytotoxicity at 10 µM is -12.8%. On to `CNC(=O)c1nc(CC(=O)Nc2ccc3cc[nH]c3c2)no1`, for which the cytotoxicity at 10 µM was determined as 7.98%.

Regarding `CC(C)CNC(=O)COc1cccc[n+]1[O-]`, the cytotoxicity at 10 µM was -8.35%. Regarding `Cc1cc(C2CCCN(CCC(=O)N3CCc4ccccc43)C2)n[nH]1` (configuration not stated), the cytotoxicity at 10 µM was -7.9%. Turning to `Cc1ccc(CN2CCC3(CC2)CN(C(=O)c2cnccn2)CCO3)o1`, the cytotoxicity at 10 µM is -4%. Take `Cc1ccc(N2CCC3(CC2)CNC(=O)CO3)nn1`: the cytotoxicity at 10 µM amounted to 6.07%. Take `CNC(=O)C(C)(C)N1CCC[C@H]1C(=O)NC1CC1`: the cytotoxicity at 10 µM amounted to 4.82%. As for `CN(Cc1cccc(F)c1)C(=O)CS(=O)(=O)Cc1c(Cl)cccc1Cl`, the figure is -2.81%; as for `COc1ccc(Cc2nnc(SC)o2)cc1OC`, -13.8%; as for `COc1c(CNCc2ccc(C(=O)N3CCCC3)cc2)c(C)nn1C`, -3.23%. As for `Cc1cc(NC(=O)NCc2ccc(S(=O)(=O)N3CCCC3)s2)no1`, the cytotoxicity at 10 µM was -2.24%.

The record behind these values is ChEMBL document CHEMBL4513216, “Probing the Open Global Health Chemical Diversity Library for Multistage-Active Starting Points for Next-Generation Antimalarials” (ACS Infect Dis, 2020).
